Results taken from ChEMBL document CHEMBL3580596, “Discovery of Multitarget Antivirals Acting on Both the Dengue Virus NS5-NS3 Interaction and the Host Src/Fyn Kinases” (J Med Chem, 2015).
pEC50: −log10 of the molar value. The source made the active and inactive calls. The rule behind the calls is not given here.

What was measured:
[1] = target: Proto-oncogene tyrosine-protein kinase Src (Homo sapiens) (UniProt P12931); experiment: Inhibition of human his-tagged full length Src active enzyme using KVEKIGEGTYGVVYK substrate at 100 uM by scintillation counting analysis
Chain of Proto-oncogene tyrosine-protein kinase Src (Homo sapiens) (P12931 2-536 limits assumed): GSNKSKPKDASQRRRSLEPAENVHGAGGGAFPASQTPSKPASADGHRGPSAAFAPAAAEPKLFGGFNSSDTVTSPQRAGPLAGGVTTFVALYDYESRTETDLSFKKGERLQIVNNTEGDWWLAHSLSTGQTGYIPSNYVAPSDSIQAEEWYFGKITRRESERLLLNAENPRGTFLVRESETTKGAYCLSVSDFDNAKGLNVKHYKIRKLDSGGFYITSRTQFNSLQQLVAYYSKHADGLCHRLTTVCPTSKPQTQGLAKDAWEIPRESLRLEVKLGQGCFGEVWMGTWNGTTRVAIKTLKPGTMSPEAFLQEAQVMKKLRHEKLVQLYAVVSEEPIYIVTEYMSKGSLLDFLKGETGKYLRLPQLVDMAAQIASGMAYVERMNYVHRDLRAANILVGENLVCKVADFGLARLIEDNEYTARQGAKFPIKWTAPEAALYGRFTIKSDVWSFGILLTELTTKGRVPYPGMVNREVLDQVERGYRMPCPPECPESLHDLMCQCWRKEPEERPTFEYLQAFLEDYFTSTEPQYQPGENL

[2] = Cytotoxicity against african green monkey Vero B cells; assay type: cell-based; conditions: chlorocebus sabaeus
Method in brief: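 Uninfected Vero-B cells treated with compound dilutions; CC50 taken as concentration giving 50% reduction of metabolic activity or cell growth. Read-out by MTS/PMS (yield-assay series) or by 7-day methylene blue staining with microscopic scoring (CPE series, 1:2 dilutions from 100 μg/mL).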

dengue virus type 2 [3] = experiment: Antiviral activity against DENV serotype 2 strain New Guinea V infected in African green monkey Vero B cells assessed as inhibition of virus-induced cytopathogenic effect after 7 days; assay type: functional, organism-based; conditions: for pEC50: Dengue virus, New Guinea V, Vero, 168 h, read-out: EC50; for EC50: vero
Method in brief: (§1)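 Vero-B cells, 7×10^3/well, adhered overnight, then given 1:2 serial dilutions (start 100 μg/mL) plus 100 CCID50 DENV-2 NGC (virus grown in C6/36 cells) in MEM with 2% FBS. After 7 days, fixed with ethanol and stained with 1% methylene blue. EC50 for 50% inhibition of virus-induced CPE comes from microscopic scoring of each well.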

[4] = target: Tyrosine-protein kinase Fyn (Homo sapiens) (UniProt P06241); experiment: Inhibition of human his-tagged full length Fyn active enzyme using KVEKIGEGTYGVVYK substrate at 100 uM by scintillation counting analysis
Chain of Tyrosine-protein kinase Fyn (Homo sapiens) (P06241 2-537 limits assumed): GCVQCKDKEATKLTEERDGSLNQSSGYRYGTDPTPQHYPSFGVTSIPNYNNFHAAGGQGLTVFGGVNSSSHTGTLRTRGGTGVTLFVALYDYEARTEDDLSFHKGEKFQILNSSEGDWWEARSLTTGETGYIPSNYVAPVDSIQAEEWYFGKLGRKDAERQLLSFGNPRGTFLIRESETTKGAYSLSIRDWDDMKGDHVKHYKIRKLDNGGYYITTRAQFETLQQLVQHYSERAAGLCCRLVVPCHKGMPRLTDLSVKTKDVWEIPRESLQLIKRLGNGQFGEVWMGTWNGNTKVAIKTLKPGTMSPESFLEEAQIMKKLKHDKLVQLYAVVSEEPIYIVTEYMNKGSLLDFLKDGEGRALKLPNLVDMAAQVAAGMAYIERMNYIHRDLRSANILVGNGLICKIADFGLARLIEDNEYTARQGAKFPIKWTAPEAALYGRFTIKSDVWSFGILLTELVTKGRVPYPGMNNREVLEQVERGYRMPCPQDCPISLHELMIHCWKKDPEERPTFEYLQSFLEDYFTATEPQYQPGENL

[5] = target: Proto-oncogene tyrosine-protein kinase Src (Homo sapiens) (UniProt P12931); experiment: Inhibition of human his-tagged full length Src active enzyme using KVEKIGEGTYGVVYK substrate by scintillation counting analysis
[6] = target: Tyrosine-protein kinase Fyn (Homo sapiens) (UniProt P06241); experiment: Inhibition of human his-tagged full length Fyn active enzyme using KVEKIGEGTYGVVYK substrate by scintillation counting analysis
dengue virus type 2 [7] = experiment: Inhibition of DENV2 His- and FLAG-tagged NS3 and NS5 protein interaction at 500 uM after 1 hr by alphascreen assay
[8] = Selectivity index, ratio of CC50 for African green monkey Vero B cells to EC50 for DENV serotype 2 strain New Guinea V
dengue virus type 2 [9] = experiment: Antiviral activity against DENV serotype 2 strain New Guinea V infected in African green monkey Vero B cells assessed as inhibition of virus replication after 4 days by qRT-PCR analysis; assay type: functional, organism-based; conditions: 96 h
Method in brief: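 Vero-B cells, 5×10^4/well, infected one day after seeding with 100 CCID50 DENV-2 NGC for 2 h, then washed 3 times. Cultured 4 days with 5-fold compound dilutions (50–0.08 μg/mL) in medium with 2% FBS. Supernatant viral RNA measured by RT-qPCR; EC50 (50% inhibition of RNA replication) found by logarithmic interpolation.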

Dengue virus = experiment: Antiviral activity against DENV by CPE-reduction assay; assay type: functional, organism-based; method in brief: as §1
dengue virus type 2 [10] = experiment: Inhibition of DENV2 His- and FLAG-tagged NS3 and NS5 protein interaction at 50 uM after 1 hr by alphascreen assay
Method in brief: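 Wheat-germ cell-free expressed HF-NS3 (or HF-DHFR as negative control) and GST-tagged biotinylated NS5, 25 nM each, incubated 1 h at room temperature with compound (0.5% DMSO) in Tris pH 7.5/NaCl/MgCl2/DTT/BSA/Tween-20 buffer. Then anti-FLAG IgG, protein A acceptor and streptavidin donor beads added for 1 h; luminescence expressed as % of DMSO control, n=2.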

dengue virus type 2 [11] = experiment: Antiviral activity against DENV serotype 2 strain New Guinea V infected in African green monkey Vero B cells assessed as RNA replication after 4 days by RT-qPCR analysis; assay type: functional, organism-based
Method in brief: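 Vero-B cells (5×10^4/well) infected 2 h with DENV-2 NGC (100 CCID50), washed 3×, then cultured 4 days with 5-fold serial compound dilutions (50 – 0.08 μg/mL) in MEM with 2% FBS. Viral RNA in supernatant quantified by RT-qPCR; EC50 (50% inhibition of viral RNA replication) by logarithmic interpolation.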

dengue virus type 2 [12] = experiment: Ratio of ribavirin EC50 to compound EC50 for DENV serotype 2 strain New Guinea V infected in African green monkey Vero B cells assessed as inhibition of virus-induced cytopathogenic effect after 7 days; assay type: functional

| Structure (SMILES) | CC50 [2] | ID50 [5] | ID50 [6] | EC50 (dengue virus type 2 [3]) | inhibition (dengue virus type 2 [7]) | Ratio CC50/EC50 [8] | pEC50 (dengue virus type 2 [9]) | also measured |
| --- | --- | --- | --- | --- | --- | --- | --- | --- |
| COc1ccc(Cn2c(C)cc(OCc3cccc(F)c3)cc2=O)cc1 | < 6.4 µM | – | – | – | – | – | – | inhibition [1]: inactive; pEC50 (dengue virus type 2 [3]): > 5.19; inhibition [4]: inactive |
| NS(=O)(=O)c1ccc(Nc2nc(N3CCN(CCO)CC3)nc3[nH]cnc23)cc1 | – | 7.4 µM | 4.8 µM | Not Active | Active | – | – | – |
| Oc1cccc(Nc2nc(NCc3ccccc3)nc3[nH]cnc23)c1 | > 150 µM | 3.7 µM | 4.1 µM | – | Active | >2 | 4.16 | – |
| COc1ccc2c(Nc3ccc(Cl)cc3Cl)c(C#N)cnc2c1 | 19 µM | 0.2 µM | 2 µM | Not Active | – | – | – | – |
| Cc1cc(OCc2ccc(F)cc2F)cc(=O)n1Cc1cn(Cc2cccc(C(F)(F)F)c2)nn1 | 40 µM | – | – | Not Active | – | – | – | inhibition [1]: inactive; inhibition [4]: inactive |
| OCCN1CCN(c2nc(Nc3ccccc3)c3nc[nH]c3n2)CC1 | 474 µM | 4.2 µM | 4.2 µM | Not Active | Active | – | – | – |
| CC(=O)c1ccc(Nc2nc(NCCC(C)C)nc3[nH]cnc23)cc1 | 85 µM | – | – | – | Active | 1 | 4.23 | – |
| CC(C)CCNc1nc(Nc2cccc(O)c2)c2nc[nH]c2n1 | 151 µM | 1.7 µM | 1.7 µM | – | Active | 8 | 4.70 | – |
| Cc1nc(Nc2ncc(C(=O)Nc3c(C)cccc3Cl)s2)cc(N2CCN(CCO)CC2)n1 [DASATINIB] | – | – | – | – | – | – | – | pEC50 (Dengue virus): 6.00 |
| CNc1nc(Nc2cccc(O)c2)c2nc[nH]c2n1 | 168 µM | – | 3.6 µM | – | Active | 32 | 5.28 | inhibition (dengue virus type 2 [10]): 33%; inhibition (dengue virus type 2 [11]): Dose-dependent effect; ID50 [1]: 4.9 µM; Ratio EC50 (dengue virus type 2 [12]): 10 |
| CN1CCN(CCOc2cc(OC3CCOCC3)c3c(Nc4c(Cl)ccc5c4OCO5)ncnc3c2)CC1 [SARACATINIB] | – | – | – | – | – | – | – | pEC50 (Dengue virus): 5.22 |
| Cc1cc(OCc2ccc(F)cc2F)cc(=O)n1Cc1cn(Cc2cccc(Br)c2)nn1 | 36 µM | – | – | Not Active | – | – | – | – |
| COc1ccc2c(Nc3ccc(N4CCN(C)CC4)cc3)c(C#N)cnc2c1 | 7.9 µM | – | – | Not Active | – | – | – | inhibition [1]: inactive; inhibition [4]: inactive |
| NS(=O)(=O)c1ccc(Nc2nc(N3CCOCC3)nc3[nH]cnc23)cc1 | 373 µM | 0.9 µM | 0.5 µM | Not Active | Active | – | – | – |
| COc1cc2ncc(C#N)c(Nc3ccc(Cl)cc3Cl)c2cc1OC | < 5.7 µM | 0.03 µM | 0.22 µM | – | – | – | – | pEC50 (dengue virus type 2 [3]): > 5.24 |
| CC(=O)c1ccc(Nc2nc(NCCO)nc3[nH]cnc23)cc1 | 160 µM | – | – | – | Active | 2 | 4.14 | – |
| NS(=O)(=O)c1ccc(Nc2nc(N3CCN(CCO)CC3)nc3nc[nH]c23)cc1 | 437 µM | – | – | – | – | – | – | – |
| NC(=O)c1ncn([C@@H]2O[C@H](CO)[C@@H](O)[C@H]2O)n1 [RIBAVIRIN] | 409 µM | – | – | – | – | >10 | 4.38 | – |
| CNc1nc(Nc2ccc(C(C)=O)cc2)c2nc[nH]c2n1 | > 177 µM | – | – | – | Active | >4 | 4.38 | – |
